Some results are limits rather than exact numbers.

From ChEMBL document CHEMBL1125533, “Novel 1-(pyridylphenyl)-1-phenyl-2-imidazolylethanols with topical antiinflammatory activity” (J Med Chem, 1992) come the findings set out here.

The target in data set [1] is T1, Polyunsaturated fatty acid 5-lipoxygenase (Rattus norvegicus, UniProt P12527).
T1 sequence (P12527 whole entry): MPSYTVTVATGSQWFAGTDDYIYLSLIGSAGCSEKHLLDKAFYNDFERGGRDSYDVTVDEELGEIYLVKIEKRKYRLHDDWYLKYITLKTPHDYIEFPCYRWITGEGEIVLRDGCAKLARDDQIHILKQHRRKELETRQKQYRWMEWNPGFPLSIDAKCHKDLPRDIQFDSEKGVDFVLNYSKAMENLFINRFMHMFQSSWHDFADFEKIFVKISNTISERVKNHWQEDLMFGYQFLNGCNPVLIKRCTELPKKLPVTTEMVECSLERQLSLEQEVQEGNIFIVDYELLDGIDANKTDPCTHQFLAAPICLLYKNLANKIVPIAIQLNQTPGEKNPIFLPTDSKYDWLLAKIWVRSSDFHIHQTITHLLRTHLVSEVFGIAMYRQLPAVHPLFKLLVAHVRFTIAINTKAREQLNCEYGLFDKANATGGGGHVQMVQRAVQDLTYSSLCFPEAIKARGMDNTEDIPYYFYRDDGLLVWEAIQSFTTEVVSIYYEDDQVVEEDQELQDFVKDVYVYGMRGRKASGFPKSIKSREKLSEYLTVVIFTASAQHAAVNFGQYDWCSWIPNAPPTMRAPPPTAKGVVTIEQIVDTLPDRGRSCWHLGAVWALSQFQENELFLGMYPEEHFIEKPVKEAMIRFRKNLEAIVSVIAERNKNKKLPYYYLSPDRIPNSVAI
Description: Inhibitory activity against 5-lipoxygenase of RBL-1 cell line. It counts as cell-based.

A short description of data set [2]: Partition coefficient (logP). It is filed as physicochemical. The following applies: octanol/water. The gist of the method:
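log P estimated from reversed-phase HPLC retention time. Calibration curve built from shake-flask octanol/water log P values of eight pyridines. Log RT vs log P was linear.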

In data set [3] the test system is Mus musculus. Nature of the data set: (§1) In vivo inhibitory activity against A-23187 ear edema at a dose of 100 ug/ear. It counts as functional. The method in brief: (§2)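 Mouse ear edema, topical: inflammation induced by PMA, A23187 or arachidonic acid on one ear, with the unchallenged ear as control. Mice were killed by cervical dislocation at set times after challenge, and 6 mm punches were weighed. Edema = challenged minus unchallenged punch weight. Percent inhibition = [(C−T)/C]×100 at 100 μg/ear. Duplicate separate experiments, 10 animals per group. Student's t test.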

The subject of data set [4] is Mus musculus. Description: (§3) In vivo inhibitory activity against arachidonic acid(AA) ear edema at a dose of 100 ug/ear. It is filed as functional. The gist of the method: as §2
The test system of data set [5] is Mus musculus. Nature of the data set: In vivo inhibitory activity against phorbol myristyl acetate (PMA) ear edema at a dose of 100 ug/ear. It counts as functional. The method in brief:
as §2

In data set [6] the test system is Mus musculus. Description: In vivo inhibitory activity in a phorbol myristyl acetate (PMA) ear edema model at a dose of 100 ug/ear. It counts as functional. The gist of the method:
as §2

For another data set, the target named is T2, Cyclooxygenase (Bos taurus, UniProt O62664+O62698).
T2 sequence (O62664 whole entry): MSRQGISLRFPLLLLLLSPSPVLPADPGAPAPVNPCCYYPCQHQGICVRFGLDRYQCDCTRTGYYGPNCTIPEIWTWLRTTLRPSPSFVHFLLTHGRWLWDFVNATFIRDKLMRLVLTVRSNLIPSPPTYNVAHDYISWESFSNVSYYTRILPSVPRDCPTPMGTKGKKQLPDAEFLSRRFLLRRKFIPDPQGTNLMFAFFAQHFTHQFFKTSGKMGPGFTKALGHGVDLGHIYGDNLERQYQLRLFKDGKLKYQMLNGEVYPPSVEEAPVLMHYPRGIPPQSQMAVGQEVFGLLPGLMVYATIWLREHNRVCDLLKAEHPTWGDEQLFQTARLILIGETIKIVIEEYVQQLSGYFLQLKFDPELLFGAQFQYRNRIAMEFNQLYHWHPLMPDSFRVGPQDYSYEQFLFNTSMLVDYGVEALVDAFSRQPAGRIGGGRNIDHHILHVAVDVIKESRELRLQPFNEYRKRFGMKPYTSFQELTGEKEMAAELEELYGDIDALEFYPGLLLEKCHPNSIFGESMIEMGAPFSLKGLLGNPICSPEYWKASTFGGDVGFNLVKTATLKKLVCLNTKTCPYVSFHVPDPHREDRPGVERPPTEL
T2 sequence (O62698 whole entry): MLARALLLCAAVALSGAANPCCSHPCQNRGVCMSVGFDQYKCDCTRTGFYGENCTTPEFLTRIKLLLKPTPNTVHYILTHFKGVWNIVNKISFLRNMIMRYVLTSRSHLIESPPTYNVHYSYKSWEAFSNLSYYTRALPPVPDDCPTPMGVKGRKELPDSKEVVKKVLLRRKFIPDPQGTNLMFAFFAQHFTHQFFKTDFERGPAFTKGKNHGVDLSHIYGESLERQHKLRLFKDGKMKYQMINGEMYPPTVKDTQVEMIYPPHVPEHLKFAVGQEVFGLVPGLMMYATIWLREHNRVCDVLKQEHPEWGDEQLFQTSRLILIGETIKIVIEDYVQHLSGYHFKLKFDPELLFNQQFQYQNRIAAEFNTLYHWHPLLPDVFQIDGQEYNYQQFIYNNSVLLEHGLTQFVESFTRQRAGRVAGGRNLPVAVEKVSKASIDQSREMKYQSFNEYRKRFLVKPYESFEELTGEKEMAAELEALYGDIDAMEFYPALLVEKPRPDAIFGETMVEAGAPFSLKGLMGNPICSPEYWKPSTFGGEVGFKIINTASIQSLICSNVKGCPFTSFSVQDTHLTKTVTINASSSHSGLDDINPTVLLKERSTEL
Description: Inhibitory activity against Prostaglandin G/H synthase (bovine seminal vesicles). It is filed as protein assay.

In data set [7] the test system is Mus musculus. The description is as §3. It is filed as functional. The method in brief:
(§4)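 Topical mouse ear edema test at 100 µg/ear; the inflammogen is applied to one ear and the unchallenged ear serves as control. Mice are killed by cervical dislocation at set times, and 6 mm biopsy punches from each ear are weighed. Edema is the challenged-minus-unchallenged weight. Percent inhibition is [(C−T)/C]×100. Duplicate separate experiments, 10 animals per group; averages of two or more determinations.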
This is another data set of the same source.

In data set [8] the test system is Mus musculus. Described as §1. It is filed as functional. The gist of the method:
as §4
This is another data set of the same source.

Take `OC(Cn1ccnc1)(c1ccc(F)cc1)c1ccc(-c2ccncc2)cc1` (centres undefined): the IC50 in data set [1] is more than 25 µM; against Cyclooxygenase, more than 750 µM. The molecule also came in with a logP in [2] of 2.47. Also, the figures for the ED50 with Mus musculus [3], with Mus musculus [4] and with Mus musculus [5] were 21 ug ear-1, 543 ug ear-1 and 4.6 ug ear-1, respectively. The same molecule gave an Inhibition in the data set on Mus musculus [6] of 72%.
For the molecule `Cc1ccc(C(O)(Cn2ccnc2)c2ccc(-c3ccncc3)cc2)cc1` (centres undefined), the values for the IC50 (in data set [1]; at Cyclooxygenase) were more than 25 µM and more than 750 µM, respectively. Further, in data set [2], the logP worked out at 3.13. Further, the figures for the ED50 in the data set on Mus musculus [3] and in the data set on Mus musculus [5] were 13 ug ear-1 and 13.2 ug ear-1, respectively. Also, the Inhibition was 16% with Mus musculus [7] and 62% with Mus musculus [6].
On to `CC(=O)N1CCN(c2ccc(OCC3COC(Cn4ccnc4)(c4ccc(Cl)cc4Cl)O3)cc2)CC1` (centres undefined) [KETOCONAZOLE], for which the IC50 in data set [1] was more than 25 µM; against Cyclooxygenase, more than 750 µM. Further, the ED50 with Mus musculus [5] was 34 ug ear-1. Besides, the values for the Inhibition in the data set with Mus musculus [7] and with Mus musculus [8] were 10% and 8%, respectively.
